Bioassay records: PubChem, several laboratories
Only some compounds are listed: those with a hit (about 9.6% of all), similar ones and a draw of the others.
L major viab: reduces viability of Leishmania major promastigotes | resazurin fluorescence viability | inhibition, % at 10 µM | 200,000 compounds, 9% hits; in the data active = inhibition above about 50%;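 note: promastigotes grown with compound for 44 hours at 28 °C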
MT stabilize HCS: microtubule stabilizers in HeLa cells; HeLa tubulin immunostaining HCS, 24 h; share of cells brighter than vehicle mean+2SD; % tubulin-high responders, % at 10 µM; 200,000 compounds, 0.83% hits; AID 2205;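 active = plate Z-score above 3 for both tubulin-high and condensed-nucleus cell shares, with cell loss under 80%, at 10 µM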;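 note: anti alpha tubulin signal scored within the nucleus-defined area of each cell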
BaF3 tox: reduces parental Ba/F3 cell viability, JAK2V617F counter-screen; CellTiter-Glo ATP luminescence; inhibition, % at 5.6 µM; 220,000 compounds, 1.1% hits; AID 1486;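 active = inhibition above a per-campaign cutoff, the mean inhibition of all tested compounds plus 3 SD, cut at about 27% in these data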;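 note: 0% = DMSO wells and 100% = JAK Inhibitor I control wells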
Ba/F3 V617F tox: loss of viability in JAK2V617F-driven Ba/F3 cells | Ba/F3 EpoR-JAK2V617F viability, ATP luminescence | inhibition, % at 5.6 µM | 220,000 compounds, 1.1% hits | AID 1446;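 active = inhibition above the campaign mean plus 3 SD over all tested compounds, cut at about 24% in these data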;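 note: cytokine-independent growth of Ba/F3 cells driven by EpoR plus mutant JAK2; 0% = DMSO-treated cells and 100% = JAK inhibitor I control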
APP 5UTR inh: APP translation inhibition; SH-SY5Y APP 5'UTR-luciferase reporter, luminescence; inhibition, % at 2 µM; 190,000 compounds, 0.82% hits; AID 1285;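 active = inhibition above a set limit, derived from the sample mean plus 3 SD, cut at about 45% in these data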
b-catenin transl: alters nuclear translocation of beta-catenin in HeLa cells; immunofluorescence imaging; nuclear translocation activity, % at 5 µM; 190,000 compounds, 0.3% hits; AID 1665;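 active = nuclear translocation activity above 50% at 5 µM, with a well cell count of 50 or more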;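 note: per-cell ratio of nuclear to cytoplasmic median beta-catenin stain intensity; plate controls were DMSO negative control for no effect and GSK-3 inhibitor IX positive control for full effect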
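Test system: human HeLa cell line; Doses: 5 µM primary, 0.02–20 µM confirmation; Incubation: 24 h compound exposure, 37°C; Detection: beta-catenin immunofluorescence imaging with DAPI; Read-out: beta-catenin nuclear/cytoplasmic ratio, % activation.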
Starred values were filed as active, the others as inactive; . = no result shown.

SMILES	L major viab	MT stabilize HCS	BaF3 tox	Ba/F3 V617F tox	APP 5UTR inh	b-catenin transl
Cn1cc(/C=N/NC(=O)c2cc3cc(Br)ccc3o2)c2ccccc21	.	.	-2.4	0.7	.	-0.4
CCN(CC)C(=O)CSc1nc(N)c2c3c(sc2n1)CC(C)CC3 (centres undefined)	64.2*	0.8	-1.2	-2.6	-30.6	-2.1
COc1ccc(-c2ncncc2-c2csc(C)n2)c(O)c1	5.2	3.6	31.7*	-1.8	-0.2	-0.4
CC(SC(=S)N1CCCC1)C(=O)O (centres undefined)	-9.2	3.8	6.9	3.2	9.2	0.8
COc1cc(/C=C/C(=O)c2c(O)cc(C)oc2=O)cc(OC)c1O	97.1*	2.1	6.3	2.0	7.0	.
C/C(=N\NC(=O)COc1ccc(C(C)(C)C)cc1)c1ccc(-n2ccnc2)cc1	52.4*	6.2	6.8	1.0	-33.2	2.6
CC(=O)N(Cc1c(C)nn(-c2ccccc2)c1Cl)c1ccc(Cl)cc1	17.4	2.1	4.3	-0.2	-14.0	.
Cc1ccc2[nH]cc(C(=O)CCl)c2c1	80.7*	3.2	6.3	-1.7	-9.3	-0.6
CCn1c(=O)c([N+](=O)[O-])c(NC2CCS(=O)(=O)C2)c2ccccc21 (centres undefined)	.	.	4.1	-4.8	.	0.5
COc1ccc(Nc2nccc(N(C)C)c2C#N)cc1	-3.8	1.5	-1.1	-3.3	6.9	-2.5
CC1CCN(CC(=O)Nc2ccc(N3CCCCCC3)cc2)CC1	78.2*	1.4	1.8	0.8	6.3	0.0
CCC(=O)Nc1ccc(/C(C)=N/NC(=O)c2c(-c3ccccc3Cl)noc2C)cc1	95.6*	2.8	7.9	4.6	5.5	6.5
Cc1ccc(Nc2nc(-c3c(C)nc4ccccn34)cs2)cc1	92.7*	16.9*	92.2*	93.7*	96.3*	111.8*
Cc1ccc(NC(=O)Cn2cc(S(=O)(=O)c3ccc(C)cc3)c(=O)c3cc(F)ccc32)cc1	-5.5	4.3	0.9	-5.5	-7.8	2.7
Cc1cc(=O)c2ccc3ccccc3c2[nH]1	54.1*	1.1	4.5	1.3	8.8	-13.8
CC(C)COC(=O)N(C)c1ccc(C(O)(C(F)(F)F)C(F)(F)F)cc1	99.8*	2.4	4.7	0.9	7.6	-0.9
Cn1c(N)c(C(=O)COc2ccc(Cl)cc2Cl)c(=O)n(C)c1=O	12.3	2.1	14.8	-3.2	8.0	0.6
Cc1ccsc1/C=N/NC(=O)c1ccccn1	59.5*	4.2	6.5	-0.1	-84.7	.
O=S(=O)(N/N=C\C=C\c1ccccc1)c1ccc(Br)cc1	96.7*	17.4	-1.4	-0.7	18.2	.
CCCCN(CCCC)c1nc(OC)nc(-n2nnc(C(C)=O)c2C)n1	62.5*	0.9	4.9	1.7	-24.1	.
COc1cccc(Nc2nc(N)nc(-c3oc4ccccc4c3C)n2)c1	19.5	9.5	13.6	12.0	75.9*	.
COc1ccc(-c2nsc(SCC(=O)NCC3CCCO3)n2)cc1 (centres undefined)	-1.0	2.6	5.1	-1.1	-19.8	1.2
Cc1ccccc1Cn1ccc(=NCc2ccccc2)cc1	100.4*	2.5	79.0*	100.2*	2.5	0.1
Cc1cc(O)c(C2=Nc3ccccc3SC(c3ccc(Cl)cc3)C2)c(=O)o1 (centres undefined)	0.9	5.8	2.2	-1.9	-111.9	2.0
CCc1ccc(N2C(=O)CC(c3ccc(F)cc3)C3=C2COC3=O)cc1 (centres undefined)	-1.0	7.2	5.2	4.7	-15.8	0.1
SMILES	L major viab	MT stabilize HCS	BaF3 tox	Ba/F3 V617F tox	APP 5UTR inh	b-catenin transl
COc1ccccc1N1CCN(C(=O)c2ccoc2C)CC1	-1.8	5.2	1.0	-1.8	-6.7	-2.2
COc1ccc2c(c1)C=C(CN1CCN(C3CCCC3)C(CCO)C1)CO2 (centres undefined)	87.9*	4.6	3.4	0.3	-24.9	0.0
CC1CC(NC(=O)CCn2c(=O)oc3ccccc32)CC(C)(C)C1 (centres undefined)	99.4*	3.0	5.1	-0.1	14.8	0.7
O=C(O)c1ccc(NS(=O)(=O)c2cc(C(=O)O)ccc2Br)cc1	98.5*	4.1	0.5	-3.0	-0.1	-1.9
NC(=S)NNc1ccnc2cc(Cl)ccc12	18.2	3.6	6.8	0.3	-6.5	6.7
CCN1CCCn2c1nc1c2c(=O)n(C)c(=O)n1C	58.7*	3.7	0.9	-4.0	10.3	-0.2
CC1Cc2ccccc2N1C(=O)CSc1nc2c(c(=O)n(C)c(=O)n2C)n1Cc1ccccc1 (centres undefined)	63.5*	4.2	0.9	-4.7	-5.5	4.9
COc1ccc([N+](=O)[O-])cc1N(CC(O)CN1CCCCC1)S(=O)(=O)c1ccccc1 (centres undefined)	81.8*	2.9	7.6	-1.5	-1.1	0.1
C#Cc1cccc(NC(=O)C2CCN(C(C)=O)CC2)c1	0.8	2.6	4.3	1.8	-17.9	-0.7
O=C(Cc1ccccc1[N+](=O)[O-])NCCCN1CCOCC1	-0.2	3.5	7.8	1.8	-3.3	-5.5
CC(C)CC(NC(=O)c1ccc(Cl)cc1)C(=O)OCC(=O)c1ccc2c(c1)NC(=O)CO2 (centres undefined)	63.7*	1.8	1.9	2.2	25.1	-1.7
COc1ccc(-c2noc(CCC(=O)O)n2)cc1	-2.6	2.8	2.0	0.9	-12.0	-1.5
O=C(C1CC1)N1CCc2cc(S(=O)(=O)NC3CCN(Cc4ccccc4)CC3)ccc21	59.3*	3.5	3.0	-0.4	-0.8	0.0
Cc1ccc(C)c(N2C(=O)c3cc(N4CCOCC4)c([N+](=O)[O-])cc3C2=O)c1	55.3*	2.5	1.2	-2.2	-10.4	-1.1
Cn1c(-c2ccccc2)cnc1SCC(=O)N1CCCc2ccccc21	76.7*	1.6	4.0	-1.7	10.5	-1.3
O=C(Nc1ccccc1)C1=C[C@H](c2ccc(Br)cc2)C[C@H](OCc2ccc(CO)cc2)O1	15.8	1.7	-0.8	-1.9	-6.1	-2.3
O=C1NC(Cc2c[nH]c3ccccc23)C(=O)N1CCOc1ccccc1 (centres undefined)	95.7*	2.6	6.3	1.2	-9.3	-2.0
O=C(NC(=S)NCCO)c1sc2ccccc2c1Cl	63.4*	2.3	7.7	4.4	-52.9	-2.1
CCOc1ccc(NC(=O)CC2C(=O)N(c3ccccc3)C(=O)N2Cc2ccco2)cc1 (centres undefined)	4.9	6.5	4.6	1.4	6.8	-2.3
NC(=S)N/N=C/c1ccc(-c2cc(Cl)ccc2Cl)o1	100.4*	2.5	8.7	0.7	-16.3	.
C=CCOc1nc2c(c(=O)n(Cc3ccc(Cl)cc3)c(=O)n2C)n1C	-5.2	2.0	11.6	2.3	-10.8	-0.3
